Published values collected from several papers.
Target: Dual specificity protein kinase CLK4 (CLK4, Homo sapiens, UniProt Q9HAZ1)

SMILES	observed	action	method	concentration	quantity	value
CC(C)(C)c1cc(C=C(C#N)C#N)cc(Br)c1O	enzyme activity	inhibitor		0.5 µM	remaining activity	88.6%
C#Cc1n[nH]c2c(-c3cn([C@@H](C)c4ccccc4)c(=O)[nH]c3=O)cc(F)cc12	enzyme activity	inhibitor		0.1 µM	inhibition	-0.9%
Nc1ncc(-c2nc(N3CCOCC3)nc(N3CCOCC3)n2)c(C(F)F)n1	binding		competition with immobilised ligand	10 µM	remaining binding	30%
Cc1nn(C)cc1-c1nc2c(N3CCN(Cc4ccc(Cl)cc4)CC3)c(Cl)cnc2[nH]1	binding		competition with immobilised ligand	1 µM	remaining binding	100%
Cn1cncc1[C@@](O)(COc1ccc(C#N)cc1-c1ccc(OC(F)(F)F)cc1)c1ccc(C#N)cc1	cell-free assay		competition with immobilised ligand	1 µM	remaining binding	96%
COc1cc(Nc2ncc(F)c(Nc3ccc4c(n3)NC(=O)C(C)(C)O4)n2)cc(OC)c1OC	binding		competition with immobilised ligand	10 µM	inhibition	85%
C#Cc1n[nH]c2c(-c3cn([C@@H](C)c4ccccn4)c(=O)[nH]c3=O)cc(F)cc12	enzyme activity	inhibitor		0.1 µM	inhibition	8.9%
O=c1[nH]c2ccccc2n1C1CCN(Cc2ccc(-c3[nH]c4cc5ncnc5cc4nc3-c3ccccc3)cc2)CC1	cell-free assay			0.5 µM	remaining signal	92.8%
COc1ncccc1-c1cnn2ccc(N3CCN(C(=O)OC(C)C)CC3)nc12	binding		competition with immobilised ligand	1 µM	remaining binding	98%
